Measurements from PMC3778918 (Clinical cancer research : an official journal of the …, 2013).
“Also recorded” adds a separate entry of the source.

Tests used:
C3(1)-T-antigen tumors = test: Short-term tumor volume response, C3; assay type: in vivo, mice (FVB/n); settings: C3(1)-T-antigen model; for Tumor response (change in tumor volume), in words: 21-day treatment
Procedure, shortened: (§1)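 FVB/n transgenic mice bred in-house, enrolled at spontaneous mammary tumor onset (~0.5 cm), randomized to treatment or untreated control groups. Injectable agents given i.p. once weekly, three doses over 21 days; oral agents milled into chow, given continuously; combinations at single-agent doses. Caliper and/or ultrasound measurements; volume = (width)² × length/2; response = percent volume change at day 21.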

T11/TP53−/− tumors = test: Short-term tumor volume response, T11/TP53-/- OST; assay type: in vivo, mice (BALB/c); settings: T11/TP53−/− model, 14-day treatment
MMTV-Neu tumors [1] = test: Short-term tumor volume response, MMTV-Neu GEMM; assay type: in vivo, mice (FVB/n); settings: MMTV-Neu model; for Tumor response (change in tumor volume), in words: 21-day treatment
Procedure, shortened: as §1

MMTV-Neu tumors [2] = test: Overall survival of tumor-bearing mice, MMTV-Neu; assay type: in vivo, mice (FVB/n); settings: MMTV-Neu model, single agent
[3] = Paclitaxel pharmacokinetics in plasma and tumor; assay type: in vivo, transgenic FVB/n mice bearing the MMTV-Neu transgene

Compound	Tumor response (change in tumor volume), in words (C3(1)-T-antigen tumors)	Tumor response (change in tumor volume), in words (T11/TP53−/− tumors)	Tumor response (change in tumor volume), in words (MMTV-Neu tumors [1])	Extension of lifespan, in words (MMTV-Neu tumors [2])	Subset of treated mice showing potent activity (C3(1)-T-antigen tumors) [%]	Median survival (MMTV-Neu tumors [2]; untreated median 29 days) [days]	Tumor regression (MMTV-Neu tumors [1]; all tumors) [%]	AUC(0-inf) ([3]; FVB/n (MMTV-Neu transgenic), mouse, plasma, ip, 10 mg/kg) [ng·h/mL]	AUC0-∞ in tumor ([3]; single IP dose 10 mg/kg, MMTV-Neu mice, tumor) [µg·h/g]
N.N.O=C([O-])C1(C(=O)[O-])CCC1.[Pt+2] [carboplatin, Carboplatin]	modest but significant responses	modest but significant responses	modest but significant responses						
C#Cc1cccc(Nc2ncnc3cc(OCCOC)c(OCCOC)cc23)c1 [erlotinib]			highly effective	to some extent	~40				
CS(=O)(=O)CCNCc1ccc(-c2ccc3ncnc(Nc4ccc(OCc5cccc(F)c5)c(Cl)c4)c3c2)o1 [lapatinib]	ineffective	neither erlotinib nor lapatinib were effective	exceptional efficacy; also recorded: highly effective; also recorded: complete tumor regression	greatly extended lifespan		154	~100		
CC(=O)O[C@H]1C(=O)[C@@]2(C)[C@H]([C@H](OC(=O)c3ccccc3)[C@]3(O)C[C@H](OC(=O)[C@H](O)[C@@H](NC(=O)c4ccccc4)c4ccccc4)C(C)=C1C3(C)C)[C@]1(OC(C)=O)CO[C@@H]1C[C@@H]2O [paclitaxel]	no response	no response	no response					6300	42.4
